Source: ChEMBL document CHEMBL1133480, “Rational design, synthesis, and biological activity of benzoxazinones as novel factor Xa inhibitors” (J Med Chem, 2000)
pIC50: −log10 of the molar value.

Experiments:
Plasminogen [1] = target: T1, Plasminogen (Homo sapiens, UniProt P00747); assay: Compound was tested for in vitro inhibitory activity against plasmin
In short: (§1)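 Enzyme was preincubated 1 h at room temperature with inhibitor across 14 concentrations (1 nM–100 μM final). A405 was read kinetically over 10 min at 37 °C. Percent inhibition came from the linear progress-curve slopes, typically in duplicate.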

Prothrombin [2] = target: T2, Prothrombin (Homo sapiens, UniProt P00734); assay: Compound was tested for in vitro inhibitory activity against thrombin at 100 uM
Coagulation factor X = Coagulation factor X (Homo sapiens, UniProt P00742); assay: In vitro inhibition of coagulation factor Xa.; in short: as §1
Serine protease 1 [3] = target: T3, Serine protease 1 (Homo sapiens, UniProt P07477); assay: In vitro inhibitory activity against trypsin; in short: as §1
Prothrombin [4] = target: T2, Prothrombin; assay: Inhibition of thrombin at 100 uM
Plasminogen [5] = target: T1, Plasminogen; assay: Compound was tested for in vitro inhibitory activity against plasmin at 100 uM
Prothrombin [6] = target: T2, Prothrombin; assay: Inhibition of thrombin; in short: as §1
Plasminogen [7] = target: T1, Plasminogen; assay: Inhibition of plasmin at 100 uM
Serine protease 1 [8] = target: T3, Serine protease 1; assay: In vitro inhibitory activity against trypsin at 100 uM

T3 sequence (P07477 whole entry): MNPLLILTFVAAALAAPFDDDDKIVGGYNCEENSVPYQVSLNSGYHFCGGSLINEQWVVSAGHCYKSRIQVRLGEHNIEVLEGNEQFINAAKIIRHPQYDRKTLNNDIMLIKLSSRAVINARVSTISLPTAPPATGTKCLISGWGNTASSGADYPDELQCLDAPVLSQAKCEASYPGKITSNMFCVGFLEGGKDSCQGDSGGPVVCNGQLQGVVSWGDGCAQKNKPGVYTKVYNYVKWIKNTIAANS
T1 sequence (P00747 97-580 limits assumed): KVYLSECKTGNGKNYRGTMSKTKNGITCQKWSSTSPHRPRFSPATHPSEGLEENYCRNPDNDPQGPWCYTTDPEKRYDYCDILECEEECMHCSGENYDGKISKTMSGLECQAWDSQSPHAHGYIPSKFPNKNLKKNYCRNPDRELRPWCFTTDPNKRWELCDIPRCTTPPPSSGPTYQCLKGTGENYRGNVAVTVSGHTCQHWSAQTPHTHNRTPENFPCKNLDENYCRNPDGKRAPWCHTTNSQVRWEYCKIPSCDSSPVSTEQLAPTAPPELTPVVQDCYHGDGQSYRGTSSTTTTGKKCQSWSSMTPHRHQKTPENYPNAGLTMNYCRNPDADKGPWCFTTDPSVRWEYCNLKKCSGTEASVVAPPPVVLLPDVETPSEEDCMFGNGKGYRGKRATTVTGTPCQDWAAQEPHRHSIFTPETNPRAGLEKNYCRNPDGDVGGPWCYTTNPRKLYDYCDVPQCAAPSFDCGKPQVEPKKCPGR
T1 sequence (P00747 581-810 limits assumed): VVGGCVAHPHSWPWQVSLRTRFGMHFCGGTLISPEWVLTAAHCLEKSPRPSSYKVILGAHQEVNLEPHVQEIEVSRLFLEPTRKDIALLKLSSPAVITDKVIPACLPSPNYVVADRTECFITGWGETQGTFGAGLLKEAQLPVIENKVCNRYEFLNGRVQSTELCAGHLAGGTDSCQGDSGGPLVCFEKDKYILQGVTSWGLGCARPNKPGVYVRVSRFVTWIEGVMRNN
Sequence of Coagulation factor X (P00742 41-179 limits assumed): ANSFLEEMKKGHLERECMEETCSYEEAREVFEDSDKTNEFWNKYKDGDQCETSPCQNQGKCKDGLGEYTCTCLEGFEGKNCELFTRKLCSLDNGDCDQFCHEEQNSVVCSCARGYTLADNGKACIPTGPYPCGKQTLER
Sequence of Coagulation factor X (P00742 235-488 limits assumed): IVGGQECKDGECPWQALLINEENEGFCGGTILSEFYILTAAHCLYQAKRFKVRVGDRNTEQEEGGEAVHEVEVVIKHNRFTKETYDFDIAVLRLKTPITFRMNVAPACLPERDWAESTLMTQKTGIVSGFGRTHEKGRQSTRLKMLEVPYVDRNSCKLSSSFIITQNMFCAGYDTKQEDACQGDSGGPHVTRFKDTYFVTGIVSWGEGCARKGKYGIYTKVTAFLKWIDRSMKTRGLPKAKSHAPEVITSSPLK

SMILES | pIC50 (Plasminogen [1]) | inhibition (Prothrombin [2]) | pIC50 (Coagulation factor X) | pIC50 (Serine protease 1 [3]) | inhibition (Prothrombin [4]) | inhibition (Plasminogen [5]) | pIC50 (Prothrombin [6]) | inhibition (Plasminogen [7]) | inhibition (Serine protease 1 [8])
N=C(N)c1cccc(C2Oc3ccccc3N(CCCCCN)C2=O)c1 (centres undefined) |  |  | 5.20 | 5.37 | 60% | 64% |  |  | 
CC1CCCC(C)N1CCCCCN1C(=O)C(c2cccc(C(=N)S)c2)Oc2ccccc21 (centres undefined) |  |  |  |  | 20% |  |  | 29% | 5.2%
COc1ccc(C2Oc3ccccc3N(CCCCCN3C(C)CCCC3C)C2=O)cc1 (centres undefined) |  |  | 5.31 |  | 29% |  |  | 19% | 2.3%
CCCCCCN(CCCCCC)CCCCCN1C(=O)C(c2cccc(C(=N)N)c2)Oc2ccccc21 (centres undefined) | 5.66 |  | 5.80 | 5.60 |  |  | 5.72 |  | 
CC1CCCC(C)N1CCCCCN1C(=O)C(c2cccc(C(=N)NN3CCOCC3)c2)Oc2ccccc21 (centres undefined) |  |  |  |  | 15% | 0% |  |  | 58%
Cc1ccc(C2Oc3ccccc3N(CCCCCN3C(C)CCCC3C)C2=O)cc1 (centres undefined) |  |  | 4.55 |  | 33% |  |  | 13% | 18%
CNC(=N)c1cccc(C2Oc3ccccc3N(CCCCCN3C(C)CCCC3C)C2=O)c1 (centres undefined) |  |  | 5.55 |  |  |  |  |  | 
CC1CCCC(C)N1CCCCCN1C(=O)C(c2ccc(C(=N)NO)cc2)Oc2ccccc21 (centres undefined) |  |  | 4.18 |  | 18% |  |  | 10% | 8%

Results, then the compound that gave them:

pIC50 (Plasminogen [1]) | inhibition (Prothrombin [2]) | pIC50 (Coagulation factor X) | pIC50 (Serine protease 1 [3]) | inhibition (Prothrombin [4]) | inhibition (Plasminogen [5]) | pIC50 (Prothrombin [6]) | inhibition (Plasminogen [7]) | inhibition (Serine protease 1 [8]) | SMILES
4.60 | 64% | 6.08 | 5.11 |  |  |  |  |  | CC1CCCC(C)N1CCCCCN1C(=O)C(c2cccc(CN)c2)Oc2ccccc21 (centres undefined)
 |  | 6.62 | 5.96 |  | 70% | 5.66 |  |  | N=C(N)c1cccc(C2Oc3ccccc3N(CCCCCN3CCOCC3)C2=O)c1 (centres undefined)
 |  | 7.32 | 6.12 |  | 85% | 6.04 |  |  | CC1CCC(C)N1CCCCCN1C(=O)C(c2cccc(C(=N)N)c2)Oc2ccccc21 (centres undefined)
 |  | 5.82 |  |  |  |  |  |  | CC1CCCC(C)N1CCCCCN1C(=O)C(c2cccc(C(N)=NN3CCOCC3)c2)Oc2ccccc21 (centres undefined)
4.42 |  | 7.92 | 6.52 |  |  | 5.96 |  |  | CC1CCCC(C)N1CCCCN1C(=O)C(c2cccc(C(=N)N)c2)Oc2ccccc21 (centres undefined)
